From publication PMC11393732 (RSC Medicinal Chemistry, 2024)

Assays:
[1] = test system: 293T cells expressing a TCF-responsive luciferase reporter (293T-TCF-Luc); assay: Wnt luciferase reporter assay; assay type: cell-based; conditions: Homo sapiens, HEK-293T, 16 h, read-out: IC50 (293T-TCF-Luc)
How it was run: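 293T cells stably transduced with a lentiviral TCF/LEF–luciferase reporter and selected in puromycin ([…], 4 days). Seeded at 100 000 cells/well and dosed with test compound on attachment. Wnt signalling stimulated with 20 mM LiCl 4 h later. Lysates taken at 16 h; Bright-Glo luminescence normalised to total protein.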

[2] = target: T1, KDM3A (Homo sapiens, UniProt Q9Y4C1); assay: Western blot KDM3A degradation in SW480 cells; assay type: cell-based
T1 sequence (Q9Y4C1 1-1321): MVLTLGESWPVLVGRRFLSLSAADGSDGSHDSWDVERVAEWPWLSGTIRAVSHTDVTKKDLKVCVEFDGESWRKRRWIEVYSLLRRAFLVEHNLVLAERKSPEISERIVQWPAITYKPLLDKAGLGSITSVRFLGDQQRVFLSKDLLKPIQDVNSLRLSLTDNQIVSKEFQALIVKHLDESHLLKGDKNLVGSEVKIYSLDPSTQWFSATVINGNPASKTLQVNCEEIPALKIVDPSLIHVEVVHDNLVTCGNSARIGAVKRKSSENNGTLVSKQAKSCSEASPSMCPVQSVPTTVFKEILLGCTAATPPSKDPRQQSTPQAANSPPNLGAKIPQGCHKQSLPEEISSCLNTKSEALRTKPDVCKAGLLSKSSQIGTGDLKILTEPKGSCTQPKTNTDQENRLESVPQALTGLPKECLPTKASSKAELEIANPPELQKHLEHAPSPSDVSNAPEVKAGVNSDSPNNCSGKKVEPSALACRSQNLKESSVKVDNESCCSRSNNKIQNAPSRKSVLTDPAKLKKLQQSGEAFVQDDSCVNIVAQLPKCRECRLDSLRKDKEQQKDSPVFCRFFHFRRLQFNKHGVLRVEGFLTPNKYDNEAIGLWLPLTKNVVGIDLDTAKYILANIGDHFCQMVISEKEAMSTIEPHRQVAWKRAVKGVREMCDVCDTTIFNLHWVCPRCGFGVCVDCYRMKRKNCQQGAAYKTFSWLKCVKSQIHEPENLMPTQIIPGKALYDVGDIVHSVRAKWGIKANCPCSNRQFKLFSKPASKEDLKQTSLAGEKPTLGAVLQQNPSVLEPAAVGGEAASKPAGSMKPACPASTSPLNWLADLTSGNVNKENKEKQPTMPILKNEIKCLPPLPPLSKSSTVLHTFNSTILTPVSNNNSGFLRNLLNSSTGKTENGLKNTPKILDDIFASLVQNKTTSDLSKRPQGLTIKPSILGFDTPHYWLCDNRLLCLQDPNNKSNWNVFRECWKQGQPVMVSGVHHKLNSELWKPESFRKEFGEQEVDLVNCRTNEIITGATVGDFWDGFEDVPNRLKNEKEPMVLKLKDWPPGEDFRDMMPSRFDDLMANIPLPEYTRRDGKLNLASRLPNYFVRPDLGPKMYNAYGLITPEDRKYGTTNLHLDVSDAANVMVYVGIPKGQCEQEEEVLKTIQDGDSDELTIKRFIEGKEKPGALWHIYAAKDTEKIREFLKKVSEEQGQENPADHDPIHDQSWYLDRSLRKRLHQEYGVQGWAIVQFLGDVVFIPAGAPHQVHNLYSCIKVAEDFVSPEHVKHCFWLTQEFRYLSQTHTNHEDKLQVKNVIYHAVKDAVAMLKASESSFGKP
How it was run: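 SW480 cells exposed to test compound for 16 h, then total lysates protein-normalised and run on SDS-PAGE. Semi-dry transfer to PVDF, 1 h block in 5% milk. Primary antibody overnight at 4 °C in 1% milk, secondary 1 h at RT, TBST washes, α-tubulin as loading control. Rescue arms co-treated with MLN4924 (1 μM) or pomalidomide (100 μM). Test compound at 0.1 μM for the KDM3A blot and 1 μM for the KDM3B blot.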

[3] = test system: KDM4 family proteins (KDM4A, KDM4B and KDM4C); assay: Western blot KDM4 family proteins in SW480 cells; assay type: cell-based, human
How it was run: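 Lysates from compound-treated SW480 cells normalised for total protein and resolved by SDS-PAGE. Semi-dry transfer to PVDF, 1 h block in 5% milk. Overnight incubation at 4 °C with anti-KDM4A, -KDM4B or -KDM4C antibody in 1% milk, secondary 1 h at RT, TBST washes, α-tubulin as loading control.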

[4] = target: KDM3B (Homo sapiens, UniProt Q7LBC6); assay: Western blot KDM3B degradation in HCP-1 cells; assay type: cell-based
[5] = test system: CRL-1790 cells; assay: CCK-8 based toxicity assay; assay type: cell-based, human
How it was run: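 Non-malignant human colon epithelial CRL-1790 cells grown in EMEM with 10% FBS and 1% pen–strep at 37 °C and 5% CO2. Seeded at 3 × 10^3 cells/well in 96-well plates, then exposed to test compound. Viability read by CCK-8 at 48 h as OD 450 nm. TD50 derived from the dose–response.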

[6] = test system: Wnt target genes in HCP-1 cells; assay: RT-qPCR of Wnt target gene expression in HCP-1; assay type: cell-based, human
How it was run: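 Cells in 6-well plates exposed to test compound for 16 h. Total RNA extracted; 1 μg reverse-transcribed with M-MuLV and random hexamers. SYBR Green qPCR for the named genes, quantified by 2ΔΔct against tubulin. Mean ± SD; unpaired two-tailed Student's t-test.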

[7] = test system: ALDH^High-HCP-1 CSC-derived tumors; assay: In vivo tumor growth, ALDH^High-HCP-1 CSC xenograft; parameters: species or system mice
How it was run: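 NSG mice in 5 groups of 5. FACS-sorted ALDHHigh HCP-1 cells (2500 in Matrigel) injected subcutaneously into both flanks. Test compound given IP at 3, 10 or 35 mg kg−1, or IOX1 at 10 mg kg−1, in PBS/Kolliphor EL vehicle; controls got vehicle; 16 days. Body weight taken every other day, tumour volume on days 9, 13–16, tumour weight at sacrifice.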

[8] = test system: CCND1; assay: IHC of HCP-1 xenograft tumors, CCND1; assay type: in vivo, mice; conditions: HCP-1 xenograft tumor tissues
How it was run: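 Tumours came from ALDHHigh HCP-1 xenografts in NSG mice given test compound IP (3, 10 or 35 mg kg−1) for 16 days. Paraffin sections were deparaffinised and rehydrated, then antigen-unmasked. Peroxidase blocked; sections blocked 1 h in 10% goat serum. Primary antibody overnight at 4 °C, biotinylated secondary 30 min at RT, avidin–biotin peroxidase detection, hematoxylin counterstain.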

Chain of KDM3B (Q7LBC6 whole entry): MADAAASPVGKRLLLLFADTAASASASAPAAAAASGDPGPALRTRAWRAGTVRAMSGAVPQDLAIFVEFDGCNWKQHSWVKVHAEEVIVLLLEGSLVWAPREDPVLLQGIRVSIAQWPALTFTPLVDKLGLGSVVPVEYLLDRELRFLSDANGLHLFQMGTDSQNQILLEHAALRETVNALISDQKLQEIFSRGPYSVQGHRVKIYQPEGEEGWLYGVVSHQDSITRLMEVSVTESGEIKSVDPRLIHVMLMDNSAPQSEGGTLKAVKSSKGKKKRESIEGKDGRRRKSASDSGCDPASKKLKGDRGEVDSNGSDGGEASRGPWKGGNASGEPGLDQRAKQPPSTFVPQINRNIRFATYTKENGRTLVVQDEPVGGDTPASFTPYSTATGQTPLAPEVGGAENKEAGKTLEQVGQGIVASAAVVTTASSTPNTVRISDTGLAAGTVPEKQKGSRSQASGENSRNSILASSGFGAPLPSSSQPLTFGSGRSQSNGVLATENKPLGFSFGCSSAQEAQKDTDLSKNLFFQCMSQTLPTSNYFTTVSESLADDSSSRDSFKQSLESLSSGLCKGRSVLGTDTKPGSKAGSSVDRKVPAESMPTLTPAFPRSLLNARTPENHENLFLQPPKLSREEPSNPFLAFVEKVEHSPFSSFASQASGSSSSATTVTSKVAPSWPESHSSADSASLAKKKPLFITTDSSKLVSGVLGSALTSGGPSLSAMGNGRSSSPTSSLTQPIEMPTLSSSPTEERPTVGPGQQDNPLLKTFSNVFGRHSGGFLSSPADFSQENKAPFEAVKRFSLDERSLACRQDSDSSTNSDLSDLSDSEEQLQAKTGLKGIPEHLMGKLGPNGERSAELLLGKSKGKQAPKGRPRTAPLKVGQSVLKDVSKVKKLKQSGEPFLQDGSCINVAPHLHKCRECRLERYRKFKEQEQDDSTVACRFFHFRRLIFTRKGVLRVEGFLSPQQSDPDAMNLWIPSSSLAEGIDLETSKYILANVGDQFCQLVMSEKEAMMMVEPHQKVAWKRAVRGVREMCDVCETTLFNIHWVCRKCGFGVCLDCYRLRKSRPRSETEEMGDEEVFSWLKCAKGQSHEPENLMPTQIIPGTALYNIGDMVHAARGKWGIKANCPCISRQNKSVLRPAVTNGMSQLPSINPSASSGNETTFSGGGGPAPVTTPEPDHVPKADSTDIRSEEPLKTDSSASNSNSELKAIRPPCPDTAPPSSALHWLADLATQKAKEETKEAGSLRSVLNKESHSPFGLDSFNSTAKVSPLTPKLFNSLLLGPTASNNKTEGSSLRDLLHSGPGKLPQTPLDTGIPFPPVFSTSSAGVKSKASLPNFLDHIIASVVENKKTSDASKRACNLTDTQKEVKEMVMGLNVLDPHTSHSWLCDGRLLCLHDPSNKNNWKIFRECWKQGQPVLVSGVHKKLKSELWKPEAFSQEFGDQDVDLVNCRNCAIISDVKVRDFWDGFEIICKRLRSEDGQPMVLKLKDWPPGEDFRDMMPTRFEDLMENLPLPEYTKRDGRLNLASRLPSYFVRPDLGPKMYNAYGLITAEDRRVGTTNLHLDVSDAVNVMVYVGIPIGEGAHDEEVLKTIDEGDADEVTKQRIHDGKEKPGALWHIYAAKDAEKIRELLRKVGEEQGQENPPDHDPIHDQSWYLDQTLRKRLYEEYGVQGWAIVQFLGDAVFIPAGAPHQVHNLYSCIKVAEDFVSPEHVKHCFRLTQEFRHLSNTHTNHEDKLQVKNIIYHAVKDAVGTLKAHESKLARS

O=C1CCC(N2C(=O)c3cccc(NCCOCCOCCOCCOCCNC(=O)c4ccc(O)c5ncccc45)c3C2=O)C(=O)N1 (centres unmarked) [Compound 4, N-(14-((2-(2,6-Dioxopiperidin-3-yl)-1,3-dioxoisoindolin-4-yl)amino)-3,6,9,12-tetraoxatetradecyl)-8-hydroxyquinoline-5-carboxamide]
IC50 [1]: 8.9 µM
Dmax ([2]; SW480, read-out: Dmax KDM3A): 65.3%
KDM3A degradation with MLN4924 co-treatment ([2]; SW480, MLN4924 1 μM, compound 4 0.1 μM): could be restored by MLN4924
KDM3A degradation with pomalidomide or IOX1 co-treatment ([2]; SW480, pomalidomide 100 μM, compound 4 0.1 μM): could also be suppressed by either pomalidomide or IOX1
KDM3A degradation (western blot) ([2]; SW480 cells, 16 hours): degrades both KDM3A and KDM3B at nanomolar concentrations
DC50 ([2]; read-out: DC50 KDM3A, SW480 cells, 16 hours): 0.0137 µM
effect on KDM4 family proteins [3]: not dramatically affected
KDM3B degradation [4]: potently induce KDM3A and KDM3B degradation
cell growth of CRL-1790 ([5]; 60 μM, two-day treatment): not dramatically affected
TD50 CRL-1790 ([5]; CCK8 assay, 48 h post drug treatment): 285.4 µM
suppression of Wnt target gene expression (AXIN2, DKK1, CCND1) ([6]; HCP-1, 50 μM, 16-hour treatment, in most cases): ≥ 50%
expression of colorectal CSC signature genes (ASCL2, RNF43, ZNRF3, LGR5) ([6]; HCP-1, 16 hours): strongly inhibited
tumor volume and tumor weight vs IOX1 group ([7]; 3 mg kg^−1 IP vs IOX1 10 mg kg^−1): no significant change
CSC-derived tumor growth ([7]; 3, 10, 35 mg kg^−1 IP, 16 days, vs vehicle): significantly inhibited
tumor volume and tumor weight vs IOX1 group ([7]; 10 and 35 mg kg^−1 IP vs IOX1 10 mg kg^−1): significantly decreased
body weight of mice ([7]; IP, 16 days): little impact on the body weight
CCND1 expression (IHC) [8]: downregulated
